What was measured:
HeLa cells [1] = experiment: Rescue of DNMDP induced cytotoxicity; format: cell-based, human; conditions: 48 hours; for rank in bioactives screen for rescue of cell death induced by DNMDP: 20 µM compound with 30 nM DNMDP, 1600 compounds; for rescue of DNMDP cytotoxicity: DNMDP in combination, dose response; for competition with DNMDP (rescue): up to 10 µM
Method in brief: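 HeLa cells (1000/well, 384-well) in DMEM with 10% FBS and 1% Pen/Strep. 24 h after plating, 1600 bioactives added at 20 µM together with cytotoxic agent at 30 nM final; 48 h incubation. Follow-up combinations used indicated PDE3/pan-PDE inhibitor concentrations with single data points. CellTiter-Glo viability expressed as percentage of untreated DMSO control.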

HeLa cells [2] = experiment: Compound sensitivity testing; format: cell-based, human; conditions: for activity compared with (R)-DNMDP: cell viability, (R)-des-nitro analogues
Method in brief: (§1)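 Cells per 384-well: A549 1000 (RPMI), HeLa 1000 (DMEM), MCF-7 500 (DMEM), PC3 4000 (F12-K), NCI-H2122 1000 (RPMI), NCI-H1563 1500 (RPMI); all with 10% FBS. Test compound added 24 h after plating, 48 h exposure. Readout: 25% CellTiter-Glo in PBS, 10 min, luminescence, normalized to DMSO. Dose curves: mean of 8 replicates ± s.d.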

PDE3A = PDE3A (Homo sapiens, UniProt Q14432); experiment: Linker-affinity purification with DNMDP-2L resin and PDE3A immunoblot; format: binding; conditions: HeLa cell lysate, 10 µM competitor
PDE3A, sequence (Q14432 whole entry): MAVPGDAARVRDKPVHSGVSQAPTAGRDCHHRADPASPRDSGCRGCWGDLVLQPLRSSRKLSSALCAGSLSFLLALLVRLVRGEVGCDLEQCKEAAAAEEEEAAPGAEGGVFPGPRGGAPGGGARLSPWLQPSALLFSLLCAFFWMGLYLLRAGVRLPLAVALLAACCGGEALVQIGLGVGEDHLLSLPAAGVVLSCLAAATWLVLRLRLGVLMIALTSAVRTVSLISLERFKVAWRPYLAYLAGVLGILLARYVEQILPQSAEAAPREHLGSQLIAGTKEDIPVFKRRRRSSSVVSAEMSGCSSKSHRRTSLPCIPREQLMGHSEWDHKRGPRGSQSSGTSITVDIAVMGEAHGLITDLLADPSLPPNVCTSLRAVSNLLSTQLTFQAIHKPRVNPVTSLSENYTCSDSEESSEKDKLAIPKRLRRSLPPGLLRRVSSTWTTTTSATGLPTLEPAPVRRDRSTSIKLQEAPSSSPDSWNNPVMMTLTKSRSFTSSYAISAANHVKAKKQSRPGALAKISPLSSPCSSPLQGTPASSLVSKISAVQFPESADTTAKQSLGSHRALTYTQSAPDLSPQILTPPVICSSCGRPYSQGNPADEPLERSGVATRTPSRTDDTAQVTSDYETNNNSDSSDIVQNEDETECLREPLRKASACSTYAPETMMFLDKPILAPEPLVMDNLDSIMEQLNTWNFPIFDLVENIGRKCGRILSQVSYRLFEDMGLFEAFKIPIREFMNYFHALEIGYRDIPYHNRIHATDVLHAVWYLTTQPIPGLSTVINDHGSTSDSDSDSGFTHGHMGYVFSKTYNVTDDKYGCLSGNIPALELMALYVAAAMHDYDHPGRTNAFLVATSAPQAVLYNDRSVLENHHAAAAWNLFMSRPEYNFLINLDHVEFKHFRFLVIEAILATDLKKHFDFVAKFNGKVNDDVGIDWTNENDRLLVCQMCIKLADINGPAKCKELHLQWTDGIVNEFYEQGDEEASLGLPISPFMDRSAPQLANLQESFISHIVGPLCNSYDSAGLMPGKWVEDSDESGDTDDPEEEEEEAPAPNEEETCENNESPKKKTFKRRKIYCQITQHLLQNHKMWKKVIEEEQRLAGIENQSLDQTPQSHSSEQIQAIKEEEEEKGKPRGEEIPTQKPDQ
Method in brief: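 200 µg lysate incubated 4 h with resin-coupled linker analogue, competitor compounds added beforehand. Three washes in buffer with 10 µM compound. Bound protein resolved by SDS-PAGE; anti-PDE3A immunoblot (1:1000, overnight, 4 °C); infrared detection.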

PDE3 = conditions: read-out: PDE3 IC50; cited from earlier work
NCI-H1563 cells = experiment: Compound sensitivity testing; format: cell-based; conditions: Homo sapiens, NCI-H1563, 48 h
Method in brief: as §1

HeLa cells [3] = experiment: Caspase activity; format: cell-based, human; conditions: 48 hours (caspase), 36 hours (PARP)
Method in brief: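 HeLa cells (1000/well, 384-well) in growth medium with 10% FBS; test compound added 24 h after plating. Caspase: 48 h exposure, Caspase-Glo added, luminescence read. PARP: 36 h exposure to test compound or staurosporine; NP-40 lysis; immunoblot for PARP (1:1000) and actin (1:20,000), infrared imaging.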

PC3 cells = experiment: Compound sensitivity testing; format: cell-based; conditions: Homo sapiens, PC-3, 48 h
Method in brief: as §1

[4] = tested on: 766 genomically characterized cancer cell lines; experiment: Large-scale cell-line viability measurements; format: cell-based, human; conditions: of 766 cancer cell lines, 72 hours, 66.4 µM to 2 nM
Method in brief: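 500 cells/well in 1536-well plates, each line in its preferred medium; overnight incubation. Test compound acoustically dispensed at 16 concentrations, 66.4 µM–2 nM, 2-fold steps, in duplicate. After 72 h, ATP measured by CellTiter-Glo, normalized to media-only and DMSO wells. Curves fit to 2- or 3-parameter sigmoids. Sensitivity metric: AUC of optimal 8-point curve by numeric integration.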

[5] = tested on: PDE3A complex with V5-tagged SIRT7 and SLFN12; experiment: PDE3A immunoprecipitation and V5 immunoblot; format: cell-based, human; conditions: HeLa, 10 µM, 4 hours, co-immunoprecipitation
Method in brief: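 HeLa cells transfected with V5-tagged SIRT7, SLFN12 or GFP constructs. At 72 h, treated 4 h with 10 µM test compound or trequinsin. Lysis in ModRipa (1% NP-40, 50 mM Tris-HCl pH 7.8, 150 mM NaCl, 0.1% deoxycholate, 1 mM EDTA). 2 mg lysate with 1 µg anti-PDE3A overnight at 4 °C, then Protein A/G beads 1 h. LDS elution; immunoblots for V5 (1:5000) and PDE3A (1:1000).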

MCF7 cells = experiment: Compound sensitivity testing; format: cell-based; conditions: Homo sapiens, MCF7, 48 h
Method in brief: as §1

NCI-H1734 cells = experiment: Cell viability; format: cell-based, human; conditions: NCI-H1734 versus A549, 48 hours
234 kinases = experiment: Millipore KinaseProfiler panel; format: biochemical, human; conditions: 10 µM DNMDP
NCI-H2122 cells = experiment: Compound sensitivity testing; format: cell-based; conditions: Homo sapiens, NCI-H2122, 48 h
Method in brief: as §1

A549 cells = experiment: Cell viability; format: cell-based; conditions: Homo sapiens, A549, 48 h
Method in brief: as §1

C[C@@H]1CC(=O)NN=C1c1ccc(NN=C(C#N)C#N)cc1 [levosimendan]
rank in bioactives screen for rescue of cell death induced by DNMDP (HeLa cells [1]): three most potent compounds
rescue of DNMDP cytotoxicity (HeLa cells [1]): able to rescue DNMDP cytotoxicity in a dose-dependent manner

CC(C)C(=O)c1c(C(C)C)nn2ccccc12 [idubilast]
competition with DNMDP (rescue) (HeLa cells [1]): not effective competitors

CCN(CC)c1ccc(C2=NNC(=O)C[C@H]2C)cc1 [DNMDP-2]
activity compared with (R)-DNMDP (HeLa cells [2]): tested similarly to (R)-DNMDP

COc1cc2c(cc1OC)-c1c/c(=N\c3c(C)cc(C)cc3C)n(C)c(=O)n1CC2 [trequinsin]
blocking of PDE3A binding to the tethered linker analogue (PDE3A): blocked
effect on HeLa cell viability (HeLa cells [2]; HeLa, up to 10 µM, 48 hours): did not affect HeLa cell viability in any detectable way
IC50 (PDE3): 0.25 nM

CN(C(=O)CCCOc1ccc2[nH]c(=O)ccc2c1)C1CCCCC1 [cilostamide]
rescue of DNMDP cytotoxicity (HeLa cells [1]): able to rescue DNMDP cytotoxicity in a dose-dependent manner

CCN(CC)c1ccc(C2=NNC(=O)CC2C)cc1 (stereo not shown) [DNMDP-3]
activity compared with (R)-DNMDP (HeLa cells [2]): tested similarly to (R)-DNMDP

CCN(CC)c1ccc(C2=NNC(=O)CC2C)cc1[N+](=O)[O-] (stereo not shown) [DNMDP, 6-(4-(diethylamino)-3-nitrophenyl)-5-methyl-4,5-dihydropyridazin-3(2H)-one]
EC50 (NCI-H1563 cells): 10 to 100 nM
induction of apoptosis (caspase activity, PARP cleavage) (HeLa cells [3]): undergo apoptosis
EC50 (PC3 cells): > 1000 nM
number of cell lines sensitive with a robust Z-score lower than -4 [4]: 22 cell lines
complex formation of V5-tagged SIRT7 and SLFN12 with PDE3A [5]: enhanced complex formation
EC50 (MCF7 cells): > 1000 nM
selective toxicity in dose-response retest (NCI-H1734 cells): specifically toxic to the NCI-H1734 cell line
EC70 concentration (HeLa cells [2]; HeLa, 48 hours): 30 nM
EC50 (HeLa cells [2]; Homo sapiens, HeLa, 48 h): 10 to 100 nM
kinase inhibition across 234 kinases (234 kinases): no kinase inhibition
EC50 (NCI-H2122 cells): 10 to 100 nM
EC50 (A549 cells): > 1000 nM

Cc1[nH]c(=O)c(C#N)cc1-c1ccncc1 [milrinone]
rank in bioactives screen for rescue of cell death induced by DNMDP (HeLa cells [1]): three most potent compounds
rescue of DNMDP cytotoxicity (HeLa cells [1]): able to rescue DNMDP cytotoxicity in a dose-dependent manner

CCN(CCOCCOCCNC(=O)OC(C)(C)C)c1ccc(C2=NNC(=O)C[C@H]2C)cc1 [DNMDP-2L]
rescue of DNMDP cytotoxicity (HeLa cells [1]): same DNMDP cytotoxicity rescue phenotype as non-cytotoxic PDE3 inhibitors

CCCc1nn(C)c2c(=O)[nH]c(-c3cc(S(=O)(=O)N4CCN(C)CC4)ccc3OCC)nc12 [sildenafil]
competition with DNMDP (rescue) (HeLa cells [1]): not effective competitors

OCCN(CCO)c1nc(N2CCCCC2)c2nc(N(CCO)CCO)nc(N3CCCCC3)c2n1 [dipyridamole]
competition with DNMDP (rescue) (HeLa cells [1]): not effective competitors

CCCc1nc(C)c2c(=O)[nH]c(-c3cc(S(=O)(=O)N4CCN(CC)CC4)ccc3OCC)nn12 [vardenafil]
competition with DNMDP (rescue) (HeLa cells [1]): not effective competitors

O=C1CCc2cc(OCCCCc3nnnn3C3CCCCC3)ccc2N1 [cilostazol]
rank in bioactives screen for rescue of cell death induced by DNMDP (HeLa cells [1]): three most potent compounds

Source: PMC4718766 (Nature chemical biology, 2015)
